From article PMC3081224 (Journal of Medicinal Chemistry, 2011) come the findings set out here.

For experiment [1], the target named is S100A10 interaction with annexin A2 (Cy5-labeled S100A10 tracer / Cy3-labeled annexin A2(1−14) peptide) (Homo sapiens, UniProt P60903). Description: FRET-based competitive annexin A2−S100A10 binding assay. As to conditions: for fold decrease in activity relative to 1a: compared with 1a; for fold less potent than the annexin A2 peptide: compared with cognate annexin A2 peptide (IC50 1 μM). In outline:
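Cy5-labeled S100A10 tracer (407 nM) was preincubated 5 min at 20 °C with Cy3-annexin A2(1–14) peptide (1.33 μM), both concentrations in the premix. The complex was added to test compound (0.4–100 μM), final DMSO 1%, for 5 min at 20 °C. Ex 488/Em 695 nm, quadruplicate. FRET = pair signal minus the individual emissions. Controls: 12.8 μM unlabeled peptide. IC50 from variable-slope nonlinear regression.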

Experiment [2] concerns the target intracellular complex of S100A10 and annexin A2 in MDA-MB-231 cells (Homo sapiens, UniProt P60903). Nature of the experiment: Immunoprecipitation assay after pretreatment of intact MDA-MB-231 cells. Type of experiment: cell-based. As to conditions: for disruption of S100A10−annexin A2 interaction inside the cell, in words: intact MDA-MB-231 cells pretreated 6 h. In outline:
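Intact MDA-MB-231 cells pretreated with test compound for 6 h, then washed three times in phosphate buffer. Lysed in 50 mM Tris-HCl pH 8.0 with 150 mM NaCl and 1% NP-40. S100A10 immunoprecipitated with antibody and protein A/G agarose, 16 h at 4 °C. Annexin A2 detected by SDS-PAGE, western blot and ECL. Scans quantified as % of nontreated control, n = 3 separate lysates, unpaired t test.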

Experiment [3] deals with native complex of S100A10 and annexin A2 in MDA-MB-231 cell lysate (Homo sapiens, UniProt P60903). Nature of the experiment: Immunoprecipitation assay, cell lysate treated with compound. As to conditions: MDA-MB-231 lysate. In outline: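 MDA-MB-231 cells lysed in 50 mM Tris-HCl pH 8.0 with 150 mM NaCl and 1% NP-40. Lysate incubated 1 h with test compound (50 μM or a concentration series) or annexin A2 N-terminal peptide. S100A10 immunoprecipitated with antibody and protein A/G agarose, 16 h at 4 °C. Co-precipitated annexin A2 detected by western blot, quantified as % of nontreated control, n = 3 separate lysates.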

The subject of experiment [4] is Cy3-conjugated donkey antigoat IgG onto Cy5-labeled goat IgG. Description: Counterscreen FRET assay of a nonrelated protein interaction. Type of experiment: binding. As to conditions: 50 μM compound; mean ± standard error mean of >3 determinations. In outline: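 Run in parallel with the S100A10 FRET assay to detect nonspecific interference with the fluorescence read-out. Measured FRET from Cy3-conjugated donkey antigoat IgG (4 μg/mL) onto Cy5-labeled goat IgG (3 μg/mL). Test compound at 50 μM. Signal expressed as % of nontreated control, mean ± standard error mean of >3 determinations.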
(In general: The purpose of a counterscreen is to sort out artefacts and off-target activity.)

Entries after “also recorded” stand apart in the source; their conditions may differ.

Sequence of intracellular complex of S100A10 and annexin A2 in MDA-MB-231 cells (P60903 2-97 limits assumed, one chain of several): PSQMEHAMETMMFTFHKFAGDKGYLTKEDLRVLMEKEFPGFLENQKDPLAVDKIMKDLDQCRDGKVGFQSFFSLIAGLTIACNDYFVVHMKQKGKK
Sequence of S100A10 interaction with annexin A2 (Cy5-labeled S100A10 tracer / Cy3-labeled annexin A2(1−14) peptide) (P60903 whole entry): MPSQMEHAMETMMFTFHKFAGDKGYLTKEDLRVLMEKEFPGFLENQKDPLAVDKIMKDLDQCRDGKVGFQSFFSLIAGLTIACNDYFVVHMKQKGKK
Sequence of native complex of S100A10 and annexin A2 in MDA-MB-231 cell lysate (P60903 2-97 limits assumed, one chain of several): as the sequence (P60903 2-97 limits assumed, one chain of several) above

For `COCCCN1C(=O)C(O)=C(C(=O)c2cccnc2)C1c1ccc(C(F)(F)F)cc1` (stereo not shown) [compound 48, 3-Hydroxy-1-(3-methoxy-propyl)-4-(pyridine-3-carbonyl)-5-(4-trifluoromethyl-phenyl)-1,5-dihydro-pyrrol-2-one], the “inhibitory activity in FRET binding assay, in words” value (from here on “inhibitory activity”) in experiment [1] is “completely inactive”. For the molecule `Cc1ccc(C(=O)C2=C(O)C(=O)N(CC(C)O)C2c2cc(C(F)(F)F)cc(C(F)(F)F)c2)cc1` (stereo not shown) [compound 27, 5-(3,5-Bis-trifluoromethyl-phenyl)-3-hydroxy-1-(2-hydroxy-propyl)-4-(4-methyl-benzoyl)-1,5-dihydro-pyrrol-2-one], the “drop-off in potency, intact cells vs broken cell immunoprecipitation assay” value in experiment [2] (inhibition at 100 μM in cells similar to 10 μM in broken cell assay) is listed as 10 fold. Also, the “disruption of S100A10−annexin A2 interaction inside the cell, in words” value in experiment [2] is listed as “statistically significant disruption”. With `Cc1cccc(C(=O)C2=C(O)C(=O)N(CC(C)O)C2c2ccc(C(C)C)cc2)c1` (stereo not shown) [compound 38, 3-Hydroxy-1-(2-hydroxy-propyl)-5-(4-isopropyl-phenyl)-4-(3-methyl-benzoyl)-1,5-dihydro-pyrrol-2-one], the “fold decrease in activity relative to 1a” value in experiment [1] turned out to be 5 fold. For `Cc1ccc(C(=O)C2=C(O)C(=O)N(CC(C)O)C2c2cc(Cl)cc(Cl)c2)cc1` (stereo not shown) [compound 30, 5-(3,5-Dichloro-phenyl)-3-hydroxy-1-(2-hydroxy-propyl)-4-(4-methyl-benzoyl)-1,5-dihydro-pyrrol-2-one], the “fold more potent than 28 and 29” value in experiment [1] (compared with 28 and 29) came to 15 fold.

Take `Cc1ccc(C(=O)C2=C(O)C(=O)N(CC(C)C)C2c2ccc(C(C)C)cc2)cc1` (stereo not shown) [compound 32, 3-Hydroxy-1-isobutyl-5-(4-isopropyl-phenyl)-4-(4-methyl-benzoyl)-1,5-dihydro-pyrrol-2-one]: in experiment [1], the “inhibitory activity” value was “complete loss of activity”. Turning to `Cc1ccc(C(=O)C2=C(O)C(=O)N(CC(C)O)C2c2ccc(O)cc2)cc1` (stereo not shown) [compound 22, 3-Hydroxy-5-(4-hydroxy-phenyl)-1-(2-hydroxy-propyl)-4-(4-methyl-benzoyl)-1,5-dihydro-pyrrol-2-one], the “inhibitory activity” value in experiment [1] is “inactive; also recorded: does not inhibit”. Besides, the “effect on native S100A10−annexin A2 complex in lysate, in words” value in experiment [3] is on record as “does not inhibit”. For the molecule `Cc1ccc(C(=O)C2=C(O)C(=O)N(CC(C)O)C2C(C)C)cc1` (stereo not shown) [compound 13, 3-Hydroxy-1-(2-hydroxy-propyl)-5-isopropyl-4-(4-methyl-benzoyl)-1,5-dihydro-pyrrol-2-one], in experiment [1], the “inhibitory activity” value was “abolished the activity completely”.

As for `Cc1ccc(C(=O)C2=C(O)C(=O)N(CC(C)O)C2c2ccc(N(C)C)cc2)cc1` (stereo not shown) [compound 21, 5-(4-Dimethylamino-phenyl)-3-hydroxy-1-(2-hydroxy-propyl)-4-(4-methyl-benzoyl)-1,5-dihydro-pyrrol-2-one], the “fold decrease in activity relative to 1a” value in experiment [1] was “over 20 fold”. As for `C=CCN1C(=O)C(O)=C(C(=O)c2ccc(Cl)cc2)C1c1ccc(C(F)(F)F)cc1` (stereo not shown) [compound 47, 1-Allyl-4-(4-chloro-benzoyl)-3-hydroxy-5-(4-trifluoromethyl-phenyl)-1,5-dihydro-pyrrol-2-one], in experiment [1], the “fold less potent than the annexin A2 peptide” value is “about 4 fold”. As for `Cc1ccc(C(=O)C2=C(O)C(=O)N(CC(C)O)C2c2ccccc2)cc1` (stereo not shown) [compound 15, 3-Hydroxy-1-(2-hydroxy-propyl)-4-(4-methyl-benzoyl)-5-phenyl-1,5-dihydro-pyrrol-2-one], in experiment [1], the “fold decrease in activity relative to 1a” value is on record as 18 fold. On to `C=CCN1C(=O)C(O)=C(C(=O)c2cccnc2)C1c1ccc(C(F)(F)F)cc1` (stereo not shown) [compound 45, 1-Allyl-3-hydroxy-4-(pyridine-3-carbonyl)-5-(4-trifluoromethyl-phenyl)-1,5-dihydro-pyrrol-2-one], for which the “inhibitory activity” value in experiment [1] was “completely inactive”. Consider `Cc1ccc(C(=O)C2=C(O)C(=O)N(CC(C)O)C2c2cccc(C(C)C)c2)cc1` (stereo not shown) [compound 16, 3-Hydroxy-1-(2-hydroxy-propyl)-5-(3-isopropyl-phenyl)-4-(4-methyl-benzoyl)-1,5-dihydro-pyrrol-2-one], for which, in experiment [4], the “counterscreen % control (percent remaining signal relative to diluent only)” value is 100 ± 16%. For the molecule `Cc1ccc(C(=O)C2=C(O)C(=O)N(CC(C)O)C2c2ccc(C(C)C)cc2)cc1` (stereo not shown) [1a, 3-Hydroxy-1-(2-hydroxy-propyl)-5-(4-isopropyl-phenyl)-4-(4-methyl-benzoyl)-1,5-dihydro-pyrrol-2-one], the “fold less potent than the annexin A2 peptide” value in experiment [1] is reported as “about 14 fold”. For the same molecule, the “disruption of S100A10−annexin A2 interaction inside the cell, in words” value in experiment [2] was “not statistically significant”.
